Data reported in PubChem BioAssay AID719 (SRMLSC, 2007).
Out of some 85,000 compounds screened, about 940 (1.1%) were called active. The entries come from a sample that favours actives as a whole. A number with no mark means an inactive call.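 Rule for the calls: active = viability at or below 50% in the single dose screen; inactive = viability above 50%.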

experiment: antiproliferative effect on LL 47 fibroblasts – human, LL 47 cells, CellTiter-Glo luminescence, primary screen (AID 719); settings: LL 47 human lung fibroblast viability, ATP luminescence; at 10 µM; stronger effect = lower value;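 note: compound exposure lasted 72 h before the ATP readout; 100% = median luminescence of untreated cell-only wells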
In short: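 Material: Human LL 47 lung fibroblast cells | Input: 1,150 cells/well | Buffer or medium: IMEM plus 15% FBS | Compound dosing: 0.1% DMSO in all compound wells | Times: Overnight cell rest, 72 h compound treatment at 37 °C | Signal: CellTiter-Glo luminescence measuring cellular ATP | Measure: % viability versus median cells-only luminescence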

SMILES	viability
COc1cccc2sc(Nc3nc(C)c(C(C)=O)s3)nc12	26.9% (active)
COC(=O)c1cccc(-n2[nH]nnc2=S)c1	102%
Cc1cc(C)cc(N(CC(=O)N2CC=C(c3ccccc3)CC2)S(=O)(=O)c2c(C)noc2C)c1	95.6%
Cc1nc(Nc2ccc3c(c2)OCCO3)c2nnn(Cc3ccccc3Cl)c2n1	98.4%
CC1CN(S(=O)(=O)c2ccccc2)C(C)CN1S(=O)(=O)c1ccccc1 (stereo not drawn)	93.9%
Cc1cccc(N2CCN(C(=O)c3cnn4c(C(F)F)cc(-c5ccccc5)nc34)CC2)c1C	87.9%
CCOC(=O)c1sc(C)c2c1NC(C)(c1cccc3ccccc13)NC2=O (stereo not drawn)	78.7%
CC(C)(C)C1CCc2c(sc3nc(SCC(N)=O)nc(N)c23)C1 (stereo not drawn)	99%
CCOc1ccc(Cn2nnc(C(=O)Nc3ccc(OC)cc3OC)c2N)cc1	81.2%
O=C(CCS(=O)(=O)c1ccccc1)Nc1nc2c(s1)CCCC2	47.7% (active)
Cc1ccc(NC(=O)CCN2CCc3ccccc3C2)cc1	94.5%
OC(CN=c1sc2ccccc2n1CC(O)COc1ccccc1)COc1ccccc1 (stereo not drawn)	86%
c1ccc2c(c1)C(=NC1CCCCC1)NC2=NC1CCCCC1	40.6% (active)
O=C(C(NS(=O)(=O)c1cccc2nsnc12)c1ccccc1)N1CCN(c2ccccc2)CC1 (stereo not drawn)	94.9%
CCOc1ccc2c(c1)C(c1ccc(C)cc1)=NNC(c1ccc(C)cc1)=N2	75.9%
CC(C)Cc1nc(N2CCOCC2)c(C#N)c2c1CCC2	90.7%
COc1ccc(C)cc1S(=O)(=O)NCCc1ccccc1	97.6%
COc1ccccc1NC1=NC2(CCCC2)N=C(N)N1	93%
Cc1cc(Cl)c(S(=O)(=O)N(C)C)cc1OCC(N)=O	101%
COc1ccc(N2CCN(Cc3ccc(Br)s3)CC2)cc1	100%
CCCn1c(C(Cc2ccccc2)NC(=O)COC)nc2ccccc21 (stereo not drawn)	93.2%

SMILES	viability
Cc1cccc(OCCCC(=O)Nc2ccc(S(=O)(=O)N3CCCC3)cc2)c1	98.6%
CCCCOc1ccc(N(CC(=O)NCC2CCCO2)C(=O)CCC(=O)Nc2cc(C)ccn2)cc1 (stereo not drawn)	91.1%
Cn1c(=O)n(C)c2cc(C(=O)Nc3ccc4c(c3)OCO4)ccc21	48.5% (active)
N#CC1=C(N)N(c2ccccc2)C2=C(C(=O)CCC2)C1c1ccccc1 (stereo not drawn)	93.1%
COc1ccc(Br)cc1CN1CCN(C(=O)c2cccc(OC)c2OC)CC1	94.1%
N=c1c2c(-c3ccccc3)c(-c3ccccc3)n(Cc3ccccc3)c2ncn1CCCO	39% (active)
Cc1ccc(Nc2nnc(SCc3ccccc3)s2)cc1	102%
Cc1cc(=O)oc2cc(NC(=O)C3CC(=O)N(Cc4ccccc4)C3)ccc12 (stereo not drawn)	103%
CCCCC(C(=O)OCC(=O)c1ccc(OC)cc1)N1C(=O)c2ccccc2C1=O (stereo not drawn)	93.2%
CC1(C)CC(=O)C=C(N2CCCC2)C1	112%
CC/C(O)=N\S(=O)(=O)c1ccc(N=NN(C)C)cc1	97.5%
CS(=O)(=O)n1nc(-c2ccccc2)nc1NCc1ccco1	105%
CCCCCCc1cc2cc(-c3nnc(-c4cccc(OC)c4)o3)c(=O)oc2cc1O	64.8%
CC1=C/C(=N\OS(=O)(=O)c2ccccc2)C=CC1=O	1.44% (active)
Clc1cccc(N=C2NN=C(c3ccc4c(c3)OCCO4)CS2)c1	101%
CCOC(=O)N1CCN(C(=O)c2n[nH]c(=O)c3ccccc23)CC1	97.5%
Cc1cc(NC(=O)CSc2nc(C(C)C)nc3sc4c(c23)CCC(C)C4)no1 (stereo not drawn)	10.9% (active)
Cn1c(C(=O)NCCN2CCc3ccccc3C2)cc2c(=O)[nH]c3ccccc3c21	93.3%
CCc1ccc(NC(=O)CN2C(=O)CSC2=O)cc1	100%
Cc1ccc(C)c(N2C(=O)CS/C2=N\NC(=O)c2ccccc2Cl)c1	101%
CC(=O)Nc1ccc(S(=O)(=O)N2CCN(C(=O)c3ccccc3F)CC2)cc1	105%

SMILES	viability
COc1ccccc1-n1nnnc1S(=O)(=O)Cc1ccc(Cl)cc1	25% (active)
Cc1ccc(-c2noc(CSc3nnc(-c4ccncc4)n3-c3ccc(F)cc3)n2)cc1	80.8%
CCCc1nc(NCc2ccc3c(c2)OCO3)c2nnn(Cc3ccccc3Cl)c2n1	23.2% (active)
Cc1ccc(NC(=O)N2CCC(c3nc4c(nnn4Cc4c(F)cccc4Cl)c(=O)[nH]3)CC2)cc1	95%
COc1ccc(C2CC(c3cccs3)=Nc3ccccc3S2)cc1OC (stereo not drawn)	93.6%
COc1ccc(CC(=O)Nc2ccc(-c3nnc(-c4ccc(C)cc4)o3)cc2)cc1	30.9% (active)
CCCn1c(=O)c2ccccc2n2c(SCC(=O)/C(C#N)=C(\C)N)nnc12	93.4%
CCOC(=O)Nc1sc(C(=O)N(C)C)c(C)c1C(=O)OCC	89.5%
Cc1nc2ccc(C(=O)O)cc2[nH]1	104%
CCOc1ccc(Nc2oc(Cc3ccccc3)nc2C#N)cc1	99.8%
CC(C)CNC(=O)CC(c1ccccc1)c1c(O)ccc2ccccc12 (stereo not drawn)	94.7%
COc1ccc(C2=CC(c3cccc(OC)c3)n3nnnc3N2)cc1 (stereo not drawn)	86.1%
COC(=O)Nc1nc2ccc(Sc3ccccc3)cc2[nH]1	47.2% (active)
CCOc1ccc(S(=O)(=O)Nc2ccc(S(=O)(=O)Nc3cc(OC)ccc3OC)cc2)cc1	105%
O=C(Cc1cccc2ccccc12)Nc1ccc2oc(-c3ccccc3)nc2c1	99%
CC(C)(C)NC(=O)Cn1c(SCC(=O)Nc2nccs2)nc2ccccc21	93.8%
CCCc1[nH]nc2c1C(c1ccc(OC)c(Cn3nc(C)c(Br)c3C)c1)C(C#N)=C(N)O2 (stereo not drawn)	95.9%
CCOC(=O)c1sc(NC(=O)CCN2CCOCC2)c(C(=O)OCC)c1C	80.1%
COc1ccc(-c2cc(C(F)(F)F)nc(S(C)(=O)=O)n2)cc1OC	2.93% (active)
COC(=O)COc1ccc(S(=O)(=O)Nc2ccc(NC(C)=O)cc2)cc1	104%
Cc1cc(C(=O)OC(C)C(=O)Nc2cccc(S(=O)(=O)N3CCOCC3)c2)c(C)o1 (stereo not drawn)	30.6% (active)
